From paper PMC7860060 (ACS Omega, 2021)
“Also recorded” adds a separate entry of the source. Where no end group is shown, it is not given here.

What was measured:
native Fgn (fibrinogen) = test: ITC titration of peptide into native Fgn; assay type: binding, bovine; conditions: peptide 0.21 mM into Fgn 4 μM, 0.1 M sodium phosphate pH 7.4, 25 °C
Procedure, shortened: (§1)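 Bovine plasma fibrinogen was used either native or carbamylated by stirring 0.008 mM protein with 0.1 M sodium cyanate in 0.1 M phosphate pH 7.4 at room temperature for 2 days. Cell held 4 μM protein; peptide titrant was 0.21 mM; both were in 0.1 M sodium phosphate pH 7.4. 50 injections 200 s apart, 150 rpm, 25 °C. Dilution heat subtracted, independent-model fit, repeated at least twice.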

[1] = target: carbamylated HSA (cHSA-3) (Homo sapiens, UniProt P02768); test: ITC titration of peptide into cHSA-3; assay type: binding; conditions: pH 7.4
[2] = target: carbamylated HSA (cHSA-1) (Homo sapiens, UniProt P02768); test: ITC titration of peptide into cHSA-1; assay type: binding; conditions: pH 7.4
cHSA = cHSA (Homo sapiens, UniProt P02768); test: ITC titration of peptide into cHSA of different levels of carbamylation; assay type: binding
cHSA, sequence (P02768 25-609): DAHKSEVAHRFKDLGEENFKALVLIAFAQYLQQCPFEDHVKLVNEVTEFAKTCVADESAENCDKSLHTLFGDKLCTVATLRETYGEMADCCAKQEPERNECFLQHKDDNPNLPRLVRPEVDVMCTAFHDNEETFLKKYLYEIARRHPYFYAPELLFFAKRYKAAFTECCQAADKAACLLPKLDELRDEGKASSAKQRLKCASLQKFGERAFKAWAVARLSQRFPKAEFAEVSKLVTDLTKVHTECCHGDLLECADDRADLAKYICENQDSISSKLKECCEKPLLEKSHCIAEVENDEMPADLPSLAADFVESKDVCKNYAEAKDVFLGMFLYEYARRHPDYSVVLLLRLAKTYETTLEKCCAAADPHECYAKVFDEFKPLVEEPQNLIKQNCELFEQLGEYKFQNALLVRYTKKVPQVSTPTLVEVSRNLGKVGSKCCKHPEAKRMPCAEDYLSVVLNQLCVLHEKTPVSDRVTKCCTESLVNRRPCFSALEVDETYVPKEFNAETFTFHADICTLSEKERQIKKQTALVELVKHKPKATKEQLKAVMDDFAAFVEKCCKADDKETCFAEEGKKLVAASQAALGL

native HSA = native HSA (Homo sapiens, UniProt P02768); test: ITC titration of peptide into native HSA; assay type: binding; conditions: 0.1 M sodium phosphate pH 7.4, 25 °C
native HSA, sequence (P02768 25-609): as above

[3] = target: anti-Hcit (anti-carbamylation (homocitrulline) polyclonal antibody); test: ITC titration of peptide into anti-Hcit; assay type: binding, rabbits; conditions: peptide into solution containing only anti-Hcit, 25 °C, 0.01 M PBS pH 7.4 containing 50% glycerol and 0.02% NaN3 (control test)
[4] = target: carbamylated HSA (cHSA-2) (Homo sapiens, UniProt P02768); test: ITC titration of peptide into cHSA-2; assay type: binding
[5] = target: T1, carbamylated fibrinogen (cFgn) (Bos taurus, UniProt P02672+P02676+P12799, DEL436-444); test: ITC titration of peptide into cFgn; assay type: binding, bovine
T1 sequence (P02672 20-615): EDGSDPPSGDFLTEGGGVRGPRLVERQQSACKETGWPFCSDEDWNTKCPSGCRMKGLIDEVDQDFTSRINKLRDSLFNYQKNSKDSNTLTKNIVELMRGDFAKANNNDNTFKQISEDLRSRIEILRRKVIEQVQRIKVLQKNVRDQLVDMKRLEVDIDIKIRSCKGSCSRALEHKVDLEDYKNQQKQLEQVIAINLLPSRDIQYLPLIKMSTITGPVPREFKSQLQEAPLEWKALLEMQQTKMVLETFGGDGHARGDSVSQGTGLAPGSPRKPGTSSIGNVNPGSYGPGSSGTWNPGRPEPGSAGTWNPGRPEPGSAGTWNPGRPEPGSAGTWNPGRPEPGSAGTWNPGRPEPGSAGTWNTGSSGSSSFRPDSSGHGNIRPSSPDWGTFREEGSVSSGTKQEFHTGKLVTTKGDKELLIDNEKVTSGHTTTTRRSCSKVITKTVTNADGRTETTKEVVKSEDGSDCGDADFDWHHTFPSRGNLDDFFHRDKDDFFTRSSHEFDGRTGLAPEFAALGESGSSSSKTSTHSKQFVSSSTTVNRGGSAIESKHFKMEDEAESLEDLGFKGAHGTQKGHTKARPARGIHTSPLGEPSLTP
T1 sequence (P02676 1-468): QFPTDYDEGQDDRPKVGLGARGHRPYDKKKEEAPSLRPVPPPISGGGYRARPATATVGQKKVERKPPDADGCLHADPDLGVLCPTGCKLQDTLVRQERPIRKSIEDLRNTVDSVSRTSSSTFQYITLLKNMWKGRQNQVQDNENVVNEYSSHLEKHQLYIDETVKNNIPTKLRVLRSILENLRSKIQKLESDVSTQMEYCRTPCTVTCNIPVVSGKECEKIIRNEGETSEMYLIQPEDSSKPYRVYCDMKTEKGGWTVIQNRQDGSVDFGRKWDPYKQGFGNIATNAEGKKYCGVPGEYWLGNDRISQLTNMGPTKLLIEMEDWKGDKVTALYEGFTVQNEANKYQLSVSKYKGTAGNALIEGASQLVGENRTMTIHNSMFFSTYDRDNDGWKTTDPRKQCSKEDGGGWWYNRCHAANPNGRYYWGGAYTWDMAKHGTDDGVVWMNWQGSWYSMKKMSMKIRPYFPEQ
T1 sequence (P12799 25-435 limits assumed): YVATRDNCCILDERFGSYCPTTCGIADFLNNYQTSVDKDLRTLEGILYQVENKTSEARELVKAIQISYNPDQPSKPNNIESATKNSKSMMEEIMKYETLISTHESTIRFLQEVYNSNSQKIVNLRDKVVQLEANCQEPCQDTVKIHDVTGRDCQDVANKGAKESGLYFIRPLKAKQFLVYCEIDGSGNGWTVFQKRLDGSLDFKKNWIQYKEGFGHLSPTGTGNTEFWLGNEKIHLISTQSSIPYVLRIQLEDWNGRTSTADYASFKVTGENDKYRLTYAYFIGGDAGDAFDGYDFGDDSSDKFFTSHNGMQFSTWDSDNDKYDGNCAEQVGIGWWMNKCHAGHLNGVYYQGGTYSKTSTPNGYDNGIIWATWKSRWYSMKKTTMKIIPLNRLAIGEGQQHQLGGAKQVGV
Procedure, shortened: as §1

[6] = Water solubility of peptides; assay type: physicochemical; conditions: peptide excluded from synthesis for ITC; 'would be' marginally soluble
[7] = target: Carbamylated human serum albumin, Hcit% 2.7 (cHSA-2) (human) (UniProt P02768); test: ITC
[8] = target: Anti-carbamylation (homocitrulline) polyclonal antibody (anti-Hcit) (rabbit); test: ITC
[9] = target: Albumin from human serum (native HSA) (human, UniProt P02768 25-609); test: ITC
Albumin from human serum (native HSA), sequence (P02768 25-609): as the sequence (P02768 25-609) above

In the case of GSAARTISPSLL [cH2-p1], the “binding to native Fgn (ITC)” value (native Fgn (fibrinogen)) is reported as “not binding to native Fgn at all”, the Kd [1] is reported as 99 µM and the Kd [2] is reported as 120 µM. The Kd (cHSA) was roughly 100 µM, the “binding thermodynamics (sign of heat), HSA/cHSA” value (cHSA; ITC titration peaks, HSA/cHSA, pH 7.4, 25 °C) was “exothermic” and the “influence of extent of carbamylation on binding affinity” value (cHSA; ITC, cHSA-1, cHSA-2, cHSA-3) was “difference in surface charge did not seem to affect the binding affinity; also recorded: not found to be influenced by the extent of carbamylation”. For the same molecule, the “binding to HSA in words (ITC)” value (native HSA) was “too weak to produce an obvious titration curve”, the Kd [3] was 1000 µM and the “Kd to cHSA relative to Kd to native HSA” value ([4]; ITC, comparison with native HSA) was “almost 1 order of magnitude lower than its Kd to native HSA”. The “binding affinity for cHSA versus HSA (ITC and ELISA)” value ([4]; both ITC and ELISA results) was “consistently higher binding affinity for cHSA than HSA”, the Kd ([4]; pH 7.4) was 97 µM and the Kd [5] was 84 µM. The “binding thermodynamics (sign of heat), cFgn” value ([5]; ITC titration peaks, pH 7.4, 25 °C) was “endothermic” and the “binding to carbamylated versus native fibrinogen (ITC)” value ([5]; cFgn versus native Fgn) was “binding specificity to carbamylated fibrinogen (cFgn); also recorded: found to bind cFgn over the native protein”.

For WPARTSAPFTNS [cH2-p3], the “aqueous solubility (expected)” value [6] was “marginally soluble”.

With TPTIAIAQYNKW [cH2-p5] the “aqueous solubility (expected)” value [6] was “marginally soluble”.

Molecule AHPHSDKLVPPR [cH2-p4 peptide (synthetic)] has a Kd [7] of 130 µM.

With GSAARTISPSLL [cH2-p1 peptide (synthetic)] the Kd [8] was 1000 µM and the Kd [9] was 1000 µM.

Work on TLGLRPVPVATT [cH2-p6 peptide (synthetic)] yielded a Kd [7] of 200 µM.
